Shown are actives, neighbours in structure and some others; about 3% of the full set was active somewhere.
CHRM4 agonist = CHRM4 agonism in calcium assay; AID 624127; 0.14% of 360,000 active; CHO-K1 hM4/Gqi5, Fluo-8 calcium fluorescence; vehicle 0%, full acetylcholine response 100%; P08173; activation, % at 3 µM;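 active = activation above the run mean over all test wells plus 3 SD, cut at about 32% in these data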;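 also: peak over basal fluorescence ratio per well then scaled between controls; 0% = DMSO wells and 100% = acetylcholine at EC100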
Target sequence (P08173 whole entry, looked up): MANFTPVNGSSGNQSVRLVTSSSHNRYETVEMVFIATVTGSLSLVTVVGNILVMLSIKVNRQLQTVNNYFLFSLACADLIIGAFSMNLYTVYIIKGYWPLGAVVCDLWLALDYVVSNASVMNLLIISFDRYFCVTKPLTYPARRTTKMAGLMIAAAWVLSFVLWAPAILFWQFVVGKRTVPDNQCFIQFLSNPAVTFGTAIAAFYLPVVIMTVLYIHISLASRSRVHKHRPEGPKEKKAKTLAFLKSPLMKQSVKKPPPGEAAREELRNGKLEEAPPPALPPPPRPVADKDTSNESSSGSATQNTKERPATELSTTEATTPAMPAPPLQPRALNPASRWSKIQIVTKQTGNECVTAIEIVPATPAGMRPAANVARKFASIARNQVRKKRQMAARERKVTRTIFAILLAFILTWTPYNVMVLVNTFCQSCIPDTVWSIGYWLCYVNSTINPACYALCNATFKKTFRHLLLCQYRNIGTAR
CHRM4 antagonist = CHRM4 antagonism in calcium assay; P08173; CHO-hM4 cells, ACh EC80, Fluo-8 calcium fluorescence; inhibition, % at 3 µM; 0.73% of 360,000 active; AID 624125;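 active = inhibition above its plate's cutoff, the mean inhibition of sample wells plus 3 SD, cut at about 27% in these data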;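 also: 0% = acetylcholine EC80 with DMSO and 100% = DMSO without agonist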
TAAR1 agonist = agonists of human TAAR1; Q96RJ0; CHO RD-HGA16 TAAR1, Fluo-8 calcium fluorescence; vehicle wells 0%, saturating PEA agonist 100%; activation, % at 3 µM; 0.99% of 360,000 active;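 active = activation above the mean activation of all test compounds in the run plus 3 SD, cut at about 38% in these data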
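Test system: RD-HGA16 (CHO) cells co-expressing Gα16 and hTAAR1; dosing: one-point dosing at 3 µM (nominal); timing: 17-24 h seeding, 75 min 37 °C dye, 30 min RT; signal: kinetic Fluo-8 calcium fluorescence; read-out basis: % activation relative to PEA EC100 response; controls: DMSO and PEA EC100; replicates: n 1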
M4 PAM = positive allosteric modulators of human muscarinic M4 receptor; P08173; CHO-K1 hM4/Gqi5, Fluo-8 calcium fluorescence, ACh EC20; 0% = ACh EC20, 100% = maximal ACh; activation, % at 3 µM; 0.4% of 360,000 active; AID 624126;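 active = activation above its plate's cutoff, the mean activation of sample wells plus 3 SD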
TAAR1 antagonist = human TAAR1 antagonism. Q96RJ0. CHO RD-HGA16 TAAR1, Fluo-8 calcium fluorescence, antagonist. inhibition, % at 3 µM. 1.5% of 360,000 active;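 active = inhibition above a per-plate cutoff, the mean inhibition of test compounds on that plate plus 3 SD, cut at about 49% in these data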;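 also: 0% = DMSO plus EC80 beta-PEA response and 100% = DMSO alone without agonist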
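test system = CHO RD-HGA16 cells bearing hTAAR1 | replication = singlicate | controls = DMSO-only wells and EC80 β-PEA-stimulated wells | reagent = EC80 β-phenethylamine stimulus | read-out basis = percent inhibition of PEA-evoked calcium signal, max/basal emission ratio | schedule = seeding 17-24 h prior, 75-min 37 °C, 30-min RT dye loading | signal = kinetic Fluo-8 calcium fluorescence measurement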
TAAR1 ag confirm = confirmation of human TAAR1 agonists. shares compounds with TAAR1 agonist. CHO RD-HGA16 TAAR1, Fluo-8 calcium fluorescence; scaled: DMSO 0%, maximal phenethylamine 100%. activation, % at 3 µM. 82% of 2,400 active;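 active = activation above a cutoff set at the run's mean compound activation plus 3 SD, cut at about 39% in these data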
Ga16 nonsel ag = counter-screen for TAAR1 agonists: nonselective agonists in parental cells | shares compounds with TAAR1 agonist | CHO-Ga16 parental, Fluo-8 calcium fluorescence; normalized to maximal ATP response, DMSO zero | activation, % at 3 µM | 50% of 2,400 active;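 active = activation above the run cutoff, the mean activation over all tested wells plus 3 SD, cut at about 12% in these data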;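 also: 0% = DMSO wells and 100% = maximal ATP response on the peak over basal ratio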
TAAR1 desensitize = human TAAR1 agonist that also desensitizes the receptor; shares compounds with TAAR1 agonist; CHO RD-HGA16 hTAAR1, Fluo-8 calcium, beta-PEA response inhibition; inhibition, % at 3 µM; 46% of 2,400 active;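 active = inhibition above the run cutoff, the mean inhibition of all test compounds plus 3 SD, cut at about 49% in these data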;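 also: beta-PEA stimulus applied at its EC80; loss of beta-PEA calcium signal after compound pretreatment read as receptor desensitization; 0% = DMSO with beta-PEA at EC80 and 100% = DMSO alone without agonist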
Ga16 nonsel ant = nonselective Ga16 antagonism, counter-screen | shares compounds with TAAR1 agonist | CHO-Ga16 ATP-induced calcium, Fluo-8 fluorescence | inhibition, % at 3 µM | 39% of 2,400 active;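 active = inhibition above the plate's mean compound inhibition plus 3 SD, computed per plate, cut at about 22% in these data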;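 also: 0% = EC80 ATP with DMSO and 100% = DMSO wells without ATP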
* = called active by the depositor; / = no result given.

SMILES	CHRM4 agonist	CHRM4 antagonist	TAAR1 agonist	M4 PAM	TAAR1 antagonist	TAAR1 ag confirm	Ga16 nonsel ag	TAAR1 desensitize	Ga16 nonsel ant
CC1(C(=O)NS(=O)(=O)c2cccc(F)c2)CCN1C(=O)CCC1CCCC1 (stereo unspecified)	1	3	1	-6	-7	/	/	/	/
COc1ccccc1N1CCN(C(=O)/C=C/c2cccs2)CC1	1	0	0	-4	-17	/	/	/	/
COc1ccc(N(Cc2cc3ccccc3[nH]c2=O)S(=O)(=O)c2ccc(OC)cc2)cc1	6	2	5	-1	48	/	/	/	/
Cc1cc(-c2csc(N)n2)c(C)n1CCc1ccccc1	0	-1	78*	14	37	102*	11	89*	-3
O=C1C(Cl)=C(NC(=O)c2ccccc2)C(=O)C(Cl)=C1NC(=O)c1ccccc1	3	24	53*	-3	69*	36	21*	55*	49*
CN1C(C(=O)NCCc2cccs2)CC2Cn3c(nc4cc5ccccc5cc43)C21 (stereo unspecified)	4	4	78*	1	51*	92*	15*	83*	11
CCCCCCCCN1C(=O)[C@@H](CC(=O)NCCCCc2ccccc2)C[C@@]2(C(=O)OC)C1=C[C@H](C1CCCC1)O[C@@H]2C	/	/	6	/	-18	/	/	/	/
Cc1ccc(N2C(N)=C(C#N)C(c3cccs3)C3=C2CC(C)(C)CC3=O)cc1 (stereo unspecified)	-2	2	45*	9	-12	39*	12*	0	5
C[C@@H]1CN([C@@H](C)CO)C(=O)CCCn2cc(nn2)CO[C@H]1CN(C)C(=O)C1CCCCC1	/	/	3	/	-7	/	/	/	/
O=C(NC(=S)NNC(=O)c1ccccc1O)c1ccc(F)cc1	16	-4	90*	-4	21	55*	58*	20	22*
COc1ccc(-c2csc(NC(C)=O)n2)cc1OC	1	-1	3	2	0	/	/	/	/
Cc1cc(N2CCN(C(C(=O)NC3CCCC3)C(C)(C)C)CC2)c2ccccc2n1 (stereo unspecified)	2	-4	6	-10	-16	/	/	/	/
O=C(c1nc2ncccn2n1)N1CCc2ccccc2C1	1	1	51*	-4	21	71*	0	28	6
O=C(COc1ccc(S(=O)(=O)Nc2ccc(Cl)cc2)cc1)N1CCOCC1	11	-5	57*	-6	30	56*	31*	15	16
CC(C)CNC(=O)c1cccc2c(-c3cccc(C(N)=O)c3)coc12	5	-3	-1	4	-18	/	/	/	/
C[C@H](CO)N1C[C@H](C)[C@H](CN(C)C(=O)Nc2ccc(N3CCCCC3)cc2)OCc2cnnn2CCCC1=O	/	/	5	/	-10	/	/	/	/
Cc1onc(-c2ccccc2)c1C(=O)NC(=S)NNC(=O)c1ccccc1O	44*	2	164*	-13	57*	141*	103*	100*	63*
COC(=O)C1=C(C)N(CC(C)C)C(=S)NC1c1cccc(Br)c1 (stereo unspecified)	/	/	3	/	49	/	/	/	/
CC(C)(C)OC(=O)NCCCC[C@H](NC(=O)c1[nH]cnc1C(=O)Nc1ccccc1)C(=O)OC(C)(C)C	7	10	12	-5	42	/	/	/	/
COc1ccccc1NCC(O)COc1ccc(C(C)(C)C)cc1 (stereo unspecified)	-1	-15	-2	-4	17	/	/	/	/
Cc1nn(Cc2c(F)c(F)c(F)c(F)c2F)c(C)c1NC(=O)c1cccc(COc2ccccc2Cl)c1	0	-11	3	5	-5	/	/	/	/
